Experimental data published in PubChem BioAssay AID686939 (The Scripps Research Institute Molecular Screening Center, 2013).
Hit rate of the full screen: of about 3,500 compounds, about 1,400 (40%) were called active.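 The calls were made as follows: active = activation above the solvent-only control well mean plus 3 SD, averaged across control plates (cut at about 5.2% in these data); inactive = the rest.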 The set was probably picked from earlier hits. These entries were drawn from the full list.

Assay: GAL4-VP16 luciferase reporter activation, counter-screen for SMARCA2 (BRM) activator project, cell-based, pG5luc, luminescence, high throughput (AID 686939)
Settings: HEK293 GAL4-VP16 pG5luc reporter, at 9.1 µM, hits give high values, scaled: DMSO wells 0%, SAHA wells 100%
Method in brief: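 Assay system: 293 cells carrying GAL4-VP16 plus UAS-luciferase reporter | Read-out basis: Percent activation scaled between DMSO (0%) and SAHA (100%) control medians | Times: 24 h exposure, 37 °C, 5% CO2, One-Glo 15 min RT | Signal: Luciferase luminescence after One-Glo reagent addition | Compound: One dose, 9.1 µM nominal | Repeats: Each compound tested in triplicate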
With `COc1cc(CN2CCC(C(N)=O)CC2)ccc1OCc1ccccc1` the activation was 8.4% (active).
For `CCC(C)N(C)C1CCN(C(=S)Nc2ccc(OC)cc2)CC1` (stereo unspecified), the activation was 1.62% (inactive).
For `O=C(Nc1cc(=O)[nH]c2ncnn12)c1ccccc1Cl`, the activation was 0.46% (inactive).
With `O=C(N[C@H]1CC[C@H](CC(=O)N2CCCCC2)O[C@@H]1CO)c1cccc(F)c1` the activation was 0.09% (inactive).
For `CCCC(=O)N1c2ccc(-c3csc(N)n3)cc2CC1C` (stereo unspecified), the activation was 13.6% (active).
With `Cc1ccc(C(=O)NNC(=O)c2cccs2)cc1` the activation was 6.36% (active).
In the case of `COc1ccc(CC2c3cc(OC)c(OC)cc3CC[N+]2(C)CCC(=O)OCCCCCOC(=O)CC[N+]2(C)CCc3cc(OC)c(OC)cc3C2Cc2ccc(OC)c(OC)c2)cc1OC` (stereo unspecified), the activation is reported as 1.23% (inactive).
With `Cc1nnc(NC(=O)Cn2c(=O)sc3ccccc32)s1` the activation was 0.78% (inactive).
With `CCOc1cccc2c1OC1(CCCCC1)N1N=C(c3cccnc3)CC21` (stereo unspecified) the activation was 0.45% (inactive).
For `Cc1cc(C)nc(Nc2n[nH]c(-c3ccccc3N)n2)n1`, the activation was 12.3% (active).
For `Cc1noc(C)c1/C=N/Nc1ccc2ccccc2n1`, the activation was 11.4% (active).
In the case of `Oc1cccc2ccc(/C=C/c3ccc(Br)s3)nc12`, the activation is reported as 8.85% (active).
With `O=C(Nc1cccc([N+](=O)[O-])c1)c1ccc2c(c1)OCO2` the activation was 8.02% (active).
With `O=C(O)c1ccc(COc2c(F)c(F)cc(F)c2F)o1` the activation was -0.39% (inactive).
For `COc1ccc(-c2cc(-c3ccc(N)cc3)nc(N)c2C#N)cc1OC`, the activation was 3.72% (inactive).
For `Cc1ccc(NC(=O)c2cc3ccccc3o2)cc1`, the activation was 4.91% (inactive).
With `COc1ccc(/C(N)=N/OC(=O)Oc2ccccc2)cc1` the activation was -0.09% (inactive).
With `CCC1CCC/C1=N\NC(=O)c1ccc(Cl)cc1` (stereo unspecified) the activation was 0.4% (inactive).
With `CCc1ccc(NC2Nc3cc(C)nn3S2)cc1` (stereo unspecified) the activation was 6.27% (active).
For `COc1ccc(C)cc1S(=O)(=O)N(CC(=O)Nc1cccc([N+](=O)[O-])c1)c1ccc(C)cc1`, the activation was -1.27% (inactive).
In the case of `CC(=O)c1sc(N/N=C\c2ccc(C)cc2)nc1C`, the activation is reported as 6.19% (active).
With `O=C(Nc1ccc(NC(=O)c2cccs2)cn1)c1ccco1` the activation was 11.6% (active).
For `CC(=O)c1sc(NC(=O)c2ccc(C)cc2)nc1C`, the activation was 8.83% (active).
For `CCCCNC(=O)C1CCC(CNS(=O)(=O)c2ccc(NC(C)=O)cc2)CC1` (stereo unspecified), the activation was 0.63% (inactive).
With `COc1ccc(C(CNC(=O)c2ccc(S(=O)(=O)Nc3ccccc3F)cc2)N(C)C)cc1` (stereo unspecified) the activation was -0.57% (inactive).
In the case of `CN1CCN(CCCNC(=O)c2ccc(/C=C3\Oc4ccccc4N(Cc4ccc(Cl)cc4)C3=O)cc2)CC1`, the activation is reported as 2.16% (inactive).
With `COc1ccccc1C1=Nc2cccc3cccc(c23)N1` the activation was 2.12% (inactive).
With `Cc1cc(=O)[nH]c(N/N=C/c2ccc3c(c2)OCCO3)n1` the activation was 3.2% (inactive).
In the case of `O=C(Nc1ccc(F)cc1)c1cc2c(s1)CCCC2`, the activation is reported as 10.8% (active).
With `O=C(CCCCCn1c(=S)[nH]c2ccsc2c1=O)NC1CCCCC1` the activation was -0.19% (inactive).
For `COc1ccccc1OCC(=O)O/N=C(\N)c1ccccn1`, the activation was 4.97% (inactive).
